Experimental findings from ChEMBL document CHEMBL1154201, “2-Aminobenzimidazoles as potent Aurora kinase inhibitors” (Bioorg Med Chem Lett, 2009) are described below.

Usually IC50 stands for the concentration needed to halve the response being measured. High values mean weaker potency, low ones greater potency. As a reminder, the solubility is the concentration that dissolves in the medium under given conditions. In general, EC50 refers to the concentration that produces a half-maximal response. A word on the clearance: it is the rate of elimination divided by the concentration. Low values mean a low capacity for elimination, high ones a high capacity for elimination. The half-life is the time needed for the level to fall by half in the phase considered. A lower half-life goes with fast loss.

≈ marks a conversion by molar mass, not a printed value. Calls of active or inactive are those of the source.

One data set has as its target Aurora kinase B (Homo sapiens, UniProt Q96GD4). The data set is described as follows: Inhibition of Aurora B after 60 mins.
The nature of data set [1]: Aqueous solubility at pH 4. It counts as physicochemical. The method, boiled down: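 Kinetic solubility at pH 4.0, reported as a range from low to high solubility; values of 1000 µM or higher are reported as >1000 µM.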
The subject of data set [2] is HCT-116. The data set is described as follows: Antiproliferative activity against human HCT116 cells by BrdU incorporation assay. It counts as functional, cell-based. In short, it runs like this: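 HCT116 proliferation measured as BrdU incorporation; EC50 reported.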
(In general: Uptake of a labelled nucleoside into DNA is a usual measure of proliferation.)

The subject of data set [3] is HCT-116. Put plainly: Cell cycle arrest in human HCT116 cells assessed as accumulation of 4N DNA by FACS analysis. Format: functional, cell-based. The method, boiled down:
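HCT116 cells exposed to 16, 63, 250 and 1000 nM of compound, then cell-cycle profile read by FACS. EC50 is reported as the concentration range at which ≥50% of cells have 4 N or higher DNA content.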
For orientation: A flow cytometer gives signals particle by particle.

A further data set concerns the target T1, Aurora kinase A (Homo sapiens, UniProt O14965).
T1 sequence (O14965 whole entry): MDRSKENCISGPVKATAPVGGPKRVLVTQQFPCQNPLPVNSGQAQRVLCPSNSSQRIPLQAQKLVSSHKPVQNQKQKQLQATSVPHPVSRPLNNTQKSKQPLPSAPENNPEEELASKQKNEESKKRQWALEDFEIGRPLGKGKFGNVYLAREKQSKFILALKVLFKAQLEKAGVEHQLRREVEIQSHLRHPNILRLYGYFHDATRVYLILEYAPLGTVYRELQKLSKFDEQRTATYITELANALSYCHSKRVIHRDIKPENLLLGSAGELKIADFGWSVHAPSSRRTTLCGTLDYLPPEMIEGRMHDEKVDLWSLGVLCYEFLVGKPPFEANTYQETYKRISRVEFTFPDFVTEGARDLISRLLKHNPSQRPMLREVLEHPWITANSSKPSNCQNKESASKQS
Put plainly: Inhibition of Aurora A after 60 mins.

Data set [4] can be described thus: Clearance in mouse at 5 mg/kg, iv. Format: ADME, organism-based. The arrangement: dose 5 mg/kg, route intravenous. The note with it: in vivo.
Data set [5] concerns HCT-116. The data set is described as follows: Cell cycle arrest in human HCT116 cells assessed as accumulation of cells at G2 phase. Format: functional, cell-based.
A short description of data set [6]: Half life in mouse at 5 mg/kg, iv. Format: ADME, organism-based. The conditions noted are these: in vivo. The arrangement: dose 5 mg/kg, route intravenous.

Chain of Aurora kinase B (Q96GD4 whole entry): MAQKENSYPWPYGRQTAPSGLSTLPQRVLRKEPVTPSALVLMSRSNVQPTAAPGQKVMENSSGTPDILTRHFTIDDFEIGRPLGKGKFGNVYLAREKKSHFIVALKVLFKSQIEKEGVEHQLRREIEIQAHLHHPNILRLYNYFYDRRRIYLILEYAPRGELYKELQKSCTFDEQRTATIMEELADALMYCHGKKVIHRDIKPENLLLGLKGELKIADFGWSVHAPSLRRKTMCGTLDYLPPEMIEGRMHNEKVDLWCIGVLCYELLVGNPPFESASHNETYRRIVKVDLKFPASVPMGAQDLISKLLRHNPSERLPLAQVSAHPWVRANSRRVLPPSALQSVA

Compound `Cc1nc(Nc2ccc(CCNc3ncnc4ccsc34)cc2)[nH]c1C` showed an IC50 on Aurora kinase B of 5600 nM. The compound also yielded a solubility in data set [1] above 1000 µM.

The compound `Cn1c(Nc2ccc(CCNc3ncnc4ccsc34)cc2)nc2ccccc21` came in with an IC50 on Aurora kinase B of 280 nM. Besides, the solubility in data set [1] was above 1000 µM.

Take `Fc1cc(CCNc2ncnc3ccsc23)ccc1Nc1nc2cc(C(F)(F)F)ccc2[nH]1`: the EC50 was determined as 80 nM with HCT-116 [2] and 63 nM with HCT-116 [3]. The concentration for half-maximal inhibition (IC50) against Aurora kinase B was 21 nM; against Aurora kinase A it was 64 nM. The compound further registered a solubility in data set [1] of 750 µM (≈ 354 µg/mL).

`c1cc(CCNc2ncnc3ccsc23)cc(Nc2nc3ccccc3[nH]2)c1` had an IC50 against Aurora kinase B of 1400 nM.

As for `FC(F)(F)c1ccc2[nH]c(Nc3ccc(CCNc4ncnc5ccsc45)cc3)nc2c1`, the EC50 was determined as 5 nM in the data set on HCT-116 [2] and 16 nM with HCT-116 [3]. This compound also gave a clearance in data set [4] of 85 mL/min/kg. Moreover, the IC50 on Aurora kinase B came to 6 nM; at Aurora kinase A, 40 nM. Moreover, the result in the data set with HCT-116 [5] was Active. Further, the half-life in data set [6] is 0.61 h. In addition, the solubility in data set [1] was found to be 750 µM (≈ 341 µg/mL).

With `c1ccc2[nH]c(Nc3ccc(CNc4ncnc5ccsc45)cc3)nc2c1`, the IC50 at Aurora kinase B was above 10000 nM.

With `c1ccc2[nH]c(Nc3ncc(CCNc4ncnc5ccsc45)s3)nc2c1`, the half-inhibitory concentration (IC50) against Aurora kinase B worked out at 420 nM; at Aurora kinase A it was 1400 nM. Besides, in data set [1], the concentration in solution (solubility) was 400 µM (≈ 157 µg/mL).

For the compound `FC(F)(F)c1cccc(Nc2nc3ccc(CCNc4ncnc5ccsc45)cc3[nH]2)c1`, the IC50 on Aurora kinase B was determined as 1400 nM.

In the case of `FC(F)(F)c1ccc2nc(Nc3ccc(CCNc4ncnc5ccsc45)nc3)[nH]c2c1`, the EC50 with HCT-116 [2] amounted to 161 nM; in the data set on HCT-116 [3], 63 nM. This compound also registered an IC50 against Aurora kinase B of 63 nM. Moreover, in data set [1], the concentration in solution (solubility) was 400 µM (≈ 182 µg/mL).

In the case of `c1cnc2nc(Nc3ccc(CCNc4ncnc5ccsc45)cc3)[nH]c2c1`, in the data set with HCT-116 [2], the EC50 came to 270 nM. The compound also had an IC50 on Aurora kinase B of 83 nM. This compound came in with a solubility in data set [1] above 1000 µM.

As for `c1ccc(-c2c[nH]c(Nc3ccc(CCNc4ncnc5ccsc45)cc3)n2)cc1`, at Aurora kinase B, the IC50 is above 10000 nM. Further, in data set [1], the solubility is above 1000 µM.

With `c1ccc2[nH]c(Nc3ccc(CCNc4ncnc5ccsc45)cc3)nc2c1`, in the data set with HCT-116 [2], the EC50 is 41 nM. For the same compound, the figures for the IC50 against Aurora kinase B and against Aurora kinase A were 10 nM and 28 nM, respectively. In data set [1], the solubility is above 1000 µM.

In the data set with HCT-116 [2], `FC(F)(F)c1ccc2nc(Nc3ncc(CCNc4ncnc5ccsc45)s3)[nH]c2c1` registered an EC50 of 1900 nM. Moreover, the IC50 at Aurora kinase B was determined as 620 nM; at Aurora kinase A, 490 nM. The solubility in data set [1] stood at 100 µM (≈ 46.1 µg/mL).

As for `O=C(Nc1cccc(C(F)(F)F)c1)Nc1ncc(CCNc2ncnc3ccsc23)s1`, in the data set with HCT-116 [3], the EC50 was below 16 nM. In data set [1], the solubility came to 50 µM (≈ 23.2 µg/mL).

As to `CS(=O)(=O)O.O=C(Nc1cccc(Cl)c1)Nc1ncc(CCNc2ncnc3ccsc23)s1` [SNS-314 MESYLATE], the EC50 in the data set on HCT-116 [3] is below 16 nM. Moreover, in data set [4], the clearance is 48 mL/min/kg. The same compound gave a half-life in data set [6] of 1.4 h. The compound further had a solubility in data set [1] of 50 µM.

At Aurora kinase B, `FC(F)(F)c1ccc2[nH]c(Nc3ccc(CCNc4ncnc5ccsc45)cn3)nc2c1` yielded an IC50 of 600 nM. In data set [1], this compound yielded a solubility above 1000 µM.

With `Clc1ccc2[nH]c(Nc3ccc(CCNc4ncnc5ccsc45)cc3)nc2c1`, the EC50 with HCT-116 [2] stood at 9 nM; in the data set with HCT-116 [3], 16 nM. This compound displayed a clearance in data set [4] of 39 mL/min/kg. Also, the IC50 at Aurora kinase B worked out at 8 nM; at Aurora kinase A, 28 nM. In the data set on HCT-116 [5], the outcome was Active. The half-life in data set [6] was 0.45 h. Moreover, the solubility in data set [1] is above 1000 µM.

In turn, `c1ccc2oc(Nc3ccc(CCNc4ncnc5ccsc45)cc3)nc2c1` yielded an EC50 in the data set with HCT-116 [2] of 400 nM. The IC50 at Aurora kinase B was 120 nM. In addition, the solubility in data set [1] came out at 200 µM (≈ 77.5 µg/mL).

On Aurora kinase B, `c1cc2nc(Nc3ccc(CCNc4ncnc5ccsc45)cc3)[nH]c2cn1` returned an IC50 of 140 nM. This compound also returned a solubility in data set [1] above 1000 µM.

For the compound `Clc1cnc2nc(Nc3ccc(CCNc4ncnc5ccsc45)cc3)[nH]c2c1`, the half-maximal effective concentration (EC50) amounted to 17 nM in the data set with HCT-116 [2] and 16 nM in the data set on HCT-116 [3]. In addition, the IC50 against Aurora kinase B was 10 nM; against Aurora kinase A, 20 nM. The same compound yielded a solubility in data set [1] of 100 µM (≈ 42.2 µg/mL).

Regarding `c1cc(CNc2ncnc3ccsc23)cc(Nc2nc3ccccc3[nH]2)c1`, a half-maximal effect in the data set on HCT-116 [2] (EC50) was put at 8500 nM. For the same compound, the IC50 on Aurora kinase B amounted to 580 nM.

`c1ccc2sc(Nc3ccc(CCNc4ncnc5ccsc45)cc3)nc2c1`: it took 2500 nM to reach half-maximal inhibition against Aurora kinase B (IC50). The solubility in data set [1] was found to be 100 µM (≈ 40.4 µg/mL).

With `O=C(Nc1ccccc1)Nc1ncc(CCNc2ncnc3ccsc23)s1`, the EC50 in the data set with HCT-116 [3] was determined as 16 nM. Moreover, the solubility in data set [1] was 100 µM (≈ 39.7 µg/mL).

For `FC(F)(F)c1cnc2nc(Nc3ccc(CCNc4ncnc5ccsc45)cc3)[nH]c2c1`, the EC50 in the data set with HCT-116 [2] was below 1 nM; with HCT-116 [3], below 16 nM. In addition, the values for the IC50 against Aurora kinase B and on Aurora kinase A were 5 nM and 17 nM, respectively. Besides, the half-life in data set [6] was 1.5 h. In data set [1], the solubility came to 100 µM (≈ 45.5 µg/mL).
